From ChEMBL document CHEMBL4177706, “Exploiting a water network to achieve enthalpy-driven, bromodomain-selective BET inhibitors” (Bioorg Med Chem, 2018)

Tests used:
[1] = biological target: T1, Bromodomain-containing protein 2 (Homo sapiens, UniProt P25440); assay: Inhibition of recombinant human BRD2 bromodomain 1 (49 to 170 residues) using biotin labeled peptide substrate preincubated for 15 mins followed by substrate addition measured after 1 hr by TR-FRET assay; format: single protein
Target sequence in this assay (P25440 whole entry, the tested form may be a part): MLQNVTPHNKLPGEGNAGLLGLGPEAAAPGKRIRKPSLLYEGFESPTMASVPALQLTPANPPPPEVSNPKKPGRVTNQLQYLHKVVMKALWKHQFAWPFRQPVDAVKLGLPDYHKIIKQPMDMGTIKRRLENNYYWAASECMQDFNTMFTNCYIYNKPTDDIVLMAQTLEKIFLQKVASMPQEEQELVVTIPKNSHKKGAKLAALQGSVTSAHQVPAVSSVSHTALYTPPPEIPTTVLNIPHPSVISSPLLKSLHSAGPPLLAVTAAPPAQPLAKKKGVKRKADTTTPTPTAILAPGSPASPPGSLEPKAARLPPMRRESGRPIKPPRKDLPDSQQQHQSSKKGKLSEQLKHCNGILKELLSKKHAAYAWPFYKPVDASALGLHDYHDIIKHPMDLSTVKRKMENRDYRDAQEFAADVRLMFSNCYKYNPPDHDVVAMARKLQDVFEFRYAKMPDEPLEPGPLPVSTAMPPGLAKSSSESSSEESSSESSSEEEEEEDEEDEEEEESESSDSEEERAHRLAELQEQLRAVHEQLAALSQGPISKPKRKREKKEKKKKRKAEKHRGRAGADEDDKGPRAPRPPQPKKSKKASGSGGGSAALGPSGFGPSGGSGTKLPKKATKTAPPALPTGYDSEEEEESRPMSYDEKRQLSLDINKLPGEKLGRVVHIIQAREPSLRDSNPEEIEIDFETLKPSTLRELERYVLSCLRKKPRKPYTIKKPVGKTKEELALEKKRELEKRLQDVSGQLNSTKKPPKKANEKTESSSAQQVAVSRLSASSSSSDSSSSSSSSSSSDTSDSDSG

[2] = biological target: T1, Bromodomain-containing protein 2
Target sequence in this assay (P25440 whole entry, the tested form may be a part): as above

[3] = biological target: T1, Bromodomain-containing protein 2; assay: Binding affinity to His-tagged BRD2 bromodomain 1 (unknown origin) by SPR assay; format: single protein
Procedure, shortened: (§1)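 SPR at 15 °C: poly-His BRD2 bromodomain constructs capture-coupled (Ni2+/NTA plus EDC/NHS amine coupling) to ~450–530 RU, with a reference channel. Compounds run as 3-fold series from 2 μM, in duplicate, at 150 μL/min.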
Target sequence in this assay (P25440 whole entry, the tested form may be a part): as above

Homo sapiens [4] = species: Homo sapiens; assay: Selectivity index, ratio of Kd for His-tagged BRD2 bromodomain 1 (unknown origin) to Kd for His-tagged BRD2 bromodomain 2 (unknown origin); procedure, shortened: as §1
[5] = biological target: T1, Bromodomain-containing protein 2; assay: Binding affinity to BRD2 bromodomain 1 (74 to 194 residues) (unknown origin) by ITC
Target sequence in this assay (P25440 whole entry, the tested form may be a part): as above

Homo sapiens [6] = species: Homo sapiens; assay: Selectivity index, ratio of Kd for BRD2 bromodomain 1 (74 to 194 residues) (unknown origin to Kd for BRD2 bromodomain 2 (348 to 455 residues) (unknown origin)
BJ = assay: Cytotoxicity against human BJ cells assessed as reduction in cell viability after 3 days by CellTiter-Glo assay; format: cell-based
HEK293 = assay: Cytotoxicity against HEK293 cells assessed as reduction in cell viability after 3 days by CellTiter-Glo assay; format: cell-based, Homo sapiens
HepG2 = assay: Cytotoxicity against human HepG2 cells assessed as reduction in cell viability after 3 days by CellTiter-Glo assay; format: cell-based
[7] = biological target: T1, Bromodomain-containing protein 2; assay: Inhibition of BRD2 in human HD-MB03 cells assessed as reduction in c-Myc protein expression after 72 hrs by Hoechst 33342 staining based immunofluorescence assay; format: cell-based
Procedure, shortened: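 HD-MB03 cells (3000/well, supplemented neurobasal medium) treated 24 h after plating with compound at 2 nM–40 μM final for 72 h. Imaged at 10x; nuclear masks from Hoechst used to quantify MYC per nucleus.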
Target sequence in this assay (P25440 whole entry, looked up, the tested form may be a part): as the sequence (P25440 whole entry, the tested form may be a part) above

[8] = biological target: T1, Bromodomain-containing protein 2; assay: Binding affinity to His-tagged BRD2 bromodomain 2 (unknown origin) by SPR assay; procedure, shortened: as §1
Target sequence in this assay (P25440 whole entry, the tested form may be a part): as above

[9] = Cytotoxicity against human HD-MB03 cells assessed as reduction in cell viability after 5 days by CellTiter-Glo assay; details: HD-MB03, 120 h
[10] = Cytotoxicity against human NALM16 cells assessed as reduction in cell viability after 5 days by CellTiter-Glo assay; details: NALM16, 120 h
LOUCY = assay: Cytotoxicity against human Loucy cells assessed as reduction in cell viability after 5 days by CellTiter-Glo assay; details: 120 h

SMILES | IC50 [1] [µM] | IC50 [2] [µM] | Kd [3] [µM] | Selectivity Index (Homo sapiens [4]) | Kd [5] [µM] | Selectivity Index (Homo sapiens [6]) | EC50 (BJ) | EC50 (HEK293) | EC50 (HepG2) | inhibition [7] | Kd [8] [µM] | EC50 [9] [µM] | EC50 [10] [µM] | EC50 (LOUCY) [µM]
CC(=O)N1c2ccc(-c3cccs3)cc2[C@H](NC(=O)OC(C)C)C[C@@H]1C | 1.77 | 0.83 | 0.066 | 1.1 | 0.0613 | 2.9 |  |  |  |  |  |  |  | 
CC(=O)N1c2ccc(-c3ccco3)cc2[C@H](NC(=O)OC(C)C)C[C@@H]1C |  |  |  |  |  |  | Non-Toxic | Non-Toxic | Non-Toxic | Dose-dependent effect |  |  |  | 
CC(=O)N1c2ccc(-c3cc[nH]c3)cc2[C@H](NC(=O)OC(C)C)C[C@@H]1C | 2.48 | 0.41 | 0.104 | 1.4 |  | 4.6 |  |  |  |  | 0.077 |  |  | 
CC(=O)N1c2ccc(-c3ccoc3)cc2[C@H](NC(=O)OC(C)C)C[C@@H]1C | 5.8 | 1.91 | 0.245 | 1.7 |  | 0.5 |  |  |  |  | 0.148 |  |  | 
CC(=O)N1c2ccc(-c3ccc[nH]3)cc2[C@H](NC(=O)OC(C)C)C[C@@H]1C | 1.4 | 1.4 | 0.099 | 1.3 |  | 3.7 |  |  |  |  | 0.074 |  |  | 
COc1cc(OC)c2c(=O)[nH]c(-c3cc(C)c(OCCO)c(C)c3)nc2c1 [APABETALONE] |  |  |  |  |  |  | Non-Toxic | Non-Toxic | Non-Toxic |  |  |  |  | 
CC(=O)N1c2ccc(-c3ccsc3)cc2[C@H](NC(=O)OC(C)C)C[C@@H]1C | 5.21 | 1.08 | 0.105 | 1.5 | 0.0717 | 4.2 |  |  |  |  |  |  |  | 
Cc1sc2c(c1C)C(c1ccc(Cl)cc1)=N[C@@H](CC(=O)OC(C)(C)C)c1nnc(C)n1-2 |  |  |  |  |  |  | Non-Toxic | Non-Toxic | Non-Toxic |  |  |  |  | 
CC(=O)N1c2ccc(-c3ccc(C(=O)O)cc3)cc2[C@H](Nc2ccc(Cl)cc2)C[C@@H]1C | 0.72 | 0.03 |  |  |  |  | Non-Toxic |  | Non-Toxic |  |  | 0.2 | 0.31 | 0.7
CCNC(=O)C[C@@H]1N=C(c2ccc(Cl)cc2)c2cc(OC)ccc2-n2c(C)nnc21 [MOLIBRESIB] |  |  |  |  |  |  | Non-Toxic | Non-Toxic | Non-Toxic |  |  |  |  | 
